Test results as given in ChEMBL document CHEMBL1138854, “Synthesis and antitumor activity of guanylhydrazones from 6-(2,4-dichloro-5-nitrophenyl)imidazo[2,1-b]thiazoles and 6-pyridylimidazo[2,1-b]thiazoles(1)” (2006).
“And” between values parts separate entries of the source, which are not always exact repeats. Equal values may be shown once. The source made the active and inactive calls. The rule behind the calls is not given here.

Columns and labels:
HL-60 [1] = assay: Induction of cell death in HL60 cells at 50 uM within 3 hrs relative to control; type: functional, Homo sapiens
In short: (§1)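 Compound was dissolved in DMSO and diluted into complete medium; controls received matching DMSO. Cell death was scored by propidium iodide flow cytometry and by trypan blue exclusion. One experiment is shown, repeated three times.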

HL-60 [2] = assay: Induction of cell death in HL60 cells at 50 uM after 24 hrs relative to control; type: functional, Homo sapiens; in short: as §1
HL-60 [3] = assay: Cell cycle arrest in HL60 cells by accumulation in G2/M phase; type: functional, cell-based; conditions: Homo sapiens
In short: (§2)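 HL60 cells (RPMI 1640, 10% FCS, 2 mM glutamine, 37 °C, 5% CO2) exposed to graded concentrations for 24 h; compound in DMSO diluted in complete medium, DMSO vehicle controls. Nuclei isolated, kept at 4 °C in dark, stained with 50 µg/mL propidium iodide just before flow cytometry; DNA profiles give G0/G1, S, G2/M fractions. Mean ± SEM of three determinations.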

HL-60 [4] = assay: Reduction in G0/G1 phase of cell cycle arrest in HL60 cells; type: functional, cell-based; conditions: Homo sapiens; in short: as §2
HL-60 [5] = assay: Reduction in S phase of cell cycle arrest in HL60 cells; type: functional, cell-based; conditions: Homo sapiens; in short: as §2
HL-60 [6] = assay: Increase in p21 level in HL60 cells at 25 uM after 24 hrs; type: functional, cell-based; conditions: Homo sapiens
In short: (§3)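 HL60 cells held 24 h with or without 25 µM compound (DMSO vehicle); cellular proteins extracted and p21 and p27 detected by Western blotting with specific antibodies. Repeated at least twice.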

HL-60 [7] = assay: Increase in p27 level in HL60 cells at 25 uM after 24 hrs; type: functional, cell-based; conditions: Homo sapiens; in short: as §3
[8] = Antitumor activity against leukemia cell lines of the NCI60 panel; type: functional; conditions: Homo sapiens; for TGI: read-out: pTGI (converted)
In short: (§4)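 Run by NCI in the 60-cell-line panel (details in Supporting Information). Highest concentration 10^-4 M unless noted (one case 10-2.6 M). Values expressed as -log molar concentration giving 50% growth inhibition (pGI50), total cytostasis (pTGI) or 50% cell kill (pLC50); only values >4.00 reported; mean graph midpoint is the calculated panel mean.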

NSCLC = assay: Antitumor activity against NSCLC cell lines of the NCI60 panel; type: functional; conditions: Homo sapiens; for TGI: read-out: pTGI (converted); in short: as §4
[9] = Antitumor activity against colon cell lines of the NCI60 panel; type: functional; conditions: Homo sapiens; for TGI: read-out: pTGI (converted); in short: as §4
[10] = Antitumor activity against CNS cell lines of the NCI60 panel; type: functional; conditions: Homo sapiens; for TGI: read-out: pTGI (converted); in short: as §4
[11] = Antitumor activity against melanoma cell lines of the NCI60 panel; type: functional; conditions: Homo sapiens; for TGI: read-out: pTGI (converted); in short: as §4
[12] = Antitumor activity against ovarian cell lines of the NCI60 panel; type: functional; conditions: Homo sapiens; for TGI: read-out: pTGI (converted); in short: as §4
[13] = Antitumor activity against renal cell lines of the NCI60 panel; type: functional, Homo sapiens; conditions: for GI50 / TGI: Homo sapiens, renal; for TGI: read-out: pTGI (converted); in short: as §4
[14] = Antitumor activity against prostate cell lines of the NCI60 panel; type: functional; conditions: Homo sapiens; for TGI: read-out: pTGI (converted); in short: as §4
[15] = Antitumor activity against breast cell lines of the NCI60 panel; type: functional; conditions: Homo sapiens; for TGI: read-out: pTGI (converted); in short: as §4
HL-60 [16] = assay: Induction of cell death in HL60 cells at 25 uM after 48 hrs relative to control; type: functional, Homo sapiens; in short: as §1
HL-60 [17] = assay: Reduction in cell proliferation of HL60 cells at 25 uM after 48 hrs relative to control; type: functional, Homo sapiens; design: scale not given: the % may be the effect or the level left
In short: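 HL60 cells in complete RPMI medium incubated with compound (DMSO-diluted; vehicle controls); total cell number counted by flow cytometry relative to control. One experiment shown, repeated three times.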

HL-60 [18] = assay: Cell cycle arrest in HL60 cells by accumulation in G2/M phase at 25 uM after 24 hrs
[19] = biological target: T1, S-adenosylmethionine decarboxylase proenzyme (Homo sapiens) (UniProt P17707); assay: Inhibition of SAMDC in HL60 cells by release of radioactive CO2 from [14C-carboxyl]S-adenosylmethionine; conditions: HL-60
T1 sequence (whole entry): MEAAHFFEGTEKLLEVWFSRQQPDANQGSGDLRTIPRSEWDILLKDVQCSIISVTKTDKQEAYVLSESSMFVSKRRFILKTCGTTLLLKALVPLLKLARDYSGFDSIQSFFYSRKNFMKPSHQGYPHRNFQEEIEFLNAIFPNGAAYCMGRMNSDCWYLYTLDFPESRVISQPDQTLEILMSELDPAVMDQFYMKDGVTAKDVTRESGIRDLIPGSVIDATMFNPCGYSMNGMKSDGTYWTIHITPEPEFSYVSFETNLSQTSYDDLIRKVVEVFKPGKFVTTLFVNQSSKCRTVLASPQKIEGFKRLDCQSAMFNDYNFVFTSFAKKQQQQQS

HL-60 [20] = assay: Mitochondrial potential in HL60 cells assessed as decrease in mitochondrial membrane potential by DiOC6 staining at 25 uM after 24 hrs; design: scale not given: the % may be the effect or the level left
HL-60 [21] = assay: Mitochondrial potential in HL60 cells assessed as decrease in ATP level at 0.5 uM; type: functional, cell-based; conditions: Homo sapiens

Structure (SMILES)	GI50 [8] [µM]	TGI [8] [µM]	GI50 (NSCLC) [µM]	TGI (NSCLC) [µM]	GI50 [9] [µM]	TGI [9] [µM]	GI50 [10] [µM]	TGI [10] [µM]	GI50 [11] [µM]	TGI [11] [µM]	GI50 [12] [µM]	TGI [12] [µM]	GI50 [13] [µM]	TGI [13] [µM]	GI50 [14] [µM]	TGI [14] [µM]	GI50 [15] [µM]	TGI [15] [µM]	Activity [19]	further results
Cc1sc2nc(-c3ccccn3)c(/C=N/NC(=N)N)n2c1C	52.5	83.2	18.2	37.2	18.2	40.7	20.9	41.7	17	33.1	18.6	37.2	6.61	31.6	22.4	57.5	22.9	41.7	inactive	Activity (HL-60 [1]): 45%; Activity (HL-60 [2]): 100%; Activity (HL-60 [3]): Dose-dependent effect; Activity (HL-60 [4]): Active; Activity (HL-60 [5]): Active; Activity (HL-60 [6]): Active; Activity (HL-60 [7]): Active; Activity (HL-60 [16]): 25%; Activity (HL-60 [17]): > 80%; Activity (HL-60 [18]): 52%; Activity (HL-60 [20]): 50%
N=C(N)N/N=C/c1c(-c2ccncc2)nc2sc(Cl)cn12	3.8	11.7	6.76	17	8.13	27.5	7.76	20	5.89	13.8	10.2	20.9	6.61	–	17.4	33.1	13.2	40.7	inactive	Activity (HL-60 [21]): inactive
Cc1sc2nc(-c3ccncc3)c(/C=N/NC(=N)N)n2c1C	30.2	95.5	38.9	97.7	35.5	79.4	38.9	93.3	38	83.2	53.7	97.7	39.8	89.1	55	–	43.7	91.2	–	–
CC(/C=N/NC(=N)N)=N\NC(=N)N [MITOGUAZONE]	7.94	631	25.1	316	12.6	501	20	251	39.8	316	15.8	316	20	–	100	1580	15.8	316	–	LC50 [13]: 501 µM and 2000 µM
N=C(N)N/N=C/c1c(-c2cc([N+](=O)[O-])c(Cl)cc2Cl)nc2n1CCS2	0.339	3.16	1.15	2.57	0.447	2.19	0.302	9.55	0.759	2.51	1.32	2.82	1.17	2.88	0.813	3.09	0.617	10.5	–	–
N=C(N)N/N=C/c1c(-c2cc([N+](=O)[O-])c(Cl)cc2Cl)nc2sccn12	1.45	4.27	1.78	3.47	1.02	2.14	1.55	3.47	1.58	3.02	1.86	3.55	2	–	2.09	–	2.82	6.03	–	–
Cc1csc2nc(-c3cc([N+](=O)[O-])c(Cl)cc3Cl)c(/C=N/N=C(N)N)n12	2.51	25.7	17	35.5	15.1	33.1	17.8	34.7	16.2	31.6	17	37.2	17	33.1	16.6	35.5	15.5	32.4	–	–
CCCc1cn2c(/C=N/NC(=N)N)c(-c3cc([N+](=O)[O-])c(Cl)cc3Cl)nc2s1	0.724	1.95	1.74	3.24	1.48	2.75	1.66	3.09	1.66	3.09	1.62	3.02	1.66	3.09	1.74	3.39	1.74	3.47	inactive	Activity (HL-60 [21]): inactive
N=C(N)N/N=C/c1c(-c2cccnc2)nc2sc(Cl)cn12	13.8	42.7	20	41.7	8.51	21.9	15.1	31.6	18.2	36.3	15.5	36.3	18.2	35.5	15.1	28.2	16.6	46.8	–	–
N=C(N)N/N=C/c1c(-c2cc([N+](=O)[O-])c(Cl)cc2Cl)nc2sc(Cl)cn12	3.55	44.7	22.9	72.4	5.75	50.1	10.7	64.6	11.2	53.7	19.5	66.1	29.5	81.3	19.1	93.3	10.5	38.9	–	–
